Data set [1] in a line: Cytotoxicity against human TERT immortalized BJ1 cells at 100 uM after 48 hrs by MTT assay relative to control. In kind it is cell-based, BJ. Summed up: (§1)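 hTERT-immortalized BJ1 fibroblasts were grown in DMEM with 10% FCS, 1 mM pyruvate and 4 mM […]. Cells (about 2 × 10^3 per well) were seeded and held 24 h at 37 °C. Compounds were freshly dissolved in DMSO, diluted into medium and left on the cells 48 h. MTT was added for 4 h, then SDS/DMF lysis buffer for 16 h. Absorbance was read at 550 nm and expressed relative to untreated cells (100%).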
(In general: Tetrazolium dyes change colour on reduction, which living cells bring about.)

The target of data set [2] is T1, Telomerase reverse transcriptase (Homo sapiens, UniProt O14746). The data set is described as follows: Effect on human TERT expressed in H1299 cells at 1 uM after 24 hrs by SEAP assay relative to control.
T1 sequence (O14746 whole entry): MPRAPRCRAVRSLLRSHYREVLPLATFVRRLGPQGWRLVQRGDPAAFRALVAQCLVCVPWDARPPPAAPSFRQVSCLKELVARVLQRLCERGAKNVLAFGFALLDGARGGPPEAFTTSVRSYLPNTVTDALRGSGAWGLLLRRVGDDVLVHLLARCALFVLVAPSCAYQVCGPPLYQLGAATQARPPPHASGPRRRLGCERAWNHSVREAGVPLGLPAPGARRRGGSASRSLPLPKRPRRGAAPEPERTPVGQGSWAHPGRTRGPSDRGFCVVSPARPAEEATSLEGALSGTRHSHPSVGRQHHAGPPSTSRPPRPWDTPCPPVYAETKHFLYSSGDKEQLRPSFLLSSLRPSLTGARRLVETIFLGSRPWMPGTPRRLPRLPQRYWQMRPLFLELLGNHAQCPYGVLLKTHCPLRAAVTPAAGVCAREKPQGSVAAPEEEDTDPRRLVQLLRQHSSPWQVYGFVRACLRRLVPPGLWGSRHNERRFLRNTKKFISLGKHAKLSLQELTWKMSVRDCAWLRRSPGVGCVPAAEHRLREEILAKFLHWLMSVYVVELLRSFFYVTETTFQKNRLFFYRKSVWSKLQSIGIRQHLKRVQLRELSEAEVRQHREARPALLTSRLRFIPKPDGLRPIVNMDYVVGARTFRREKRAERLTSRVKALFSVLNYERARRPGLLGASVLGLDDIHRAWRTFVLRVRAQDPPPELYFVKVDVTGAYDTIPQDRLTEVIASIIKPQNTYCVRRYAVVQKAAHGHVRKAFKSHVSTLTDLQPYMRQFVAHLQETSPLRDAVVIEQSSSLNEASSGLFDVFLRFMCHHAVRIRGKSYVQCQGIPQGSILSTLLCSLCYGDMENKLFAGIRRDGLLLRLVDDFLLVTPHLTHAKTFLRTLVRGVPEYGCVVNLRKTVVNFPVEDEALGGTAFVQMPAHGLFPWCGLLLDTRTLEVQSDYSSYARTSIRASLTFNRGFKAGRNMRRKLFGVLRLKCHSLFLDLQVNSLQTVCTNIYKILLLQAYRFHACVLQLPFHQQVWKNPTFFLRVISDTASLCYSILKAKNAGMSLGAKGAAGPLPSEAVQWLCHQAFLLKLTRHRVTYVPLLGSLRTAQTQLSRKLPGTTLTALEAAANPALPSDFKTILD
Data set [3] is described as follows: Cell viability of human H1299 cells at 1 uM after 48 hrs by MTT assay relative to control. Conditions: NCI-H1299, 48 h.
Data set [4] is described as follows: Cytotoxicity against human H1299 cells at 10 uM after 48 hrs by MTT assay realtive to control. Conditions: NCI-H1299, 48 h. Type of data set: functional. In short, it runs like this: (§2)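 H1299 non-small-cell lung cells were kept in RPMI 1640 with 10% FBS and penicillin/streptomycin at 37 °C under 5% CO2. About 2 × 10^3 cells per well were pre-incubated for 24 h. Compound was added from freshly made DMSO solution diluted in complete medium and left for 48 h. MTT was then added for 4 h at 37 °C, followed by 20% SDS/50% DMF lysis buffer for 16 h at 37 °C, and absorbance read at 550 nm.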

A short description of data set [5]: Cytotoxicity against human TERT immortalized BJ1 cells at 1 uM after 48 hrs by MTT assay relative to control. Type of data set: cell-based, BJ. In short, it runs like this: as §1
Data set [6] is described as follows: Cytotoxicity against human H1299 cells at 100 uM after 48 hrs by MTT assay realtive to control. In kind it is functional. Conditions: NCI-H1299, 48 h. Summed up:
as §2

Data set [7] addresses T1, Telomerase reverse transcriptase. The data set is described as follows: Effect on human TERT expressed in H1299 cells at 10 uM after 24 hrs by SEAP assay relative to control.
For data set [8] the target is unchanged. In words: Effect on human TERT expressed in H1299 cells at 100 uM after 24 hrs by SEAP assay relative to control.
A short description of data set [9]: Cytotoxicity against human TERT immortalized BJ1 cells at 10 uM after 48 hrs by MTT assay relative to control. In kind it is cell-based, BJ. Summed up: as §1
In data set [10] the target is T1, Telomerase reverse transcriptase. In words: Effect on human TERT expressed in BJ1 cells at 1 uM after 24 hrs by SEAP assay realtive to control. Conditions: BJ.
Data set [11] shares this target. In words: Effect on human TERT expressed in BJ1 cells at 100 uM after 24 hrs by SEAP assay relative to control. Conditions: BJ.
For data set [12] the target is unchanged. In words: Effect on human TERT expressed in BJ1 cells at 10 uM after 24 hrs by SEAP assay relative to control. Conditions: BJ.

For `O=C(CN1CCNCC1)Nc1ccc2c(c1)C(=O)c1cc(NC(=O)CN3CCNCC3)ccc1C2=O`, in data set [1], the viability – broadly, a read-out of living cells in per cent, often relative to untreated cells – at 48 h, 100 µM was 76%. The residual activity (commonly the signal under treatment as a percentage of the control signal) amounted to 89% in [2], 72% in data set [7] and 60% in data set [8]. Besides, in [3], the cell viability (as a rule, a read-out of living cells in per cent, often relative to untreated cells) at 1 µM was found to be 88%. The viability at 10 µM in [4] turned out to be 85%. For the same compound, the viability at 48 h, 1 µM in data set [5] worked out at 88%. Also, the viability at 100 µM in [6] amounted to 88%. For the same compound, in data set [9], the viability at 48 h, 10 µM was 85%.
As for `O=C(CCc1ccccc1)Nc1ccc2c(c1)C(=O)c1cc(NC(=O)CCc3ccccc3)ccc1C2=O`, the viability at 48 h, 100 µM in data set [1] was found to be 44%. For the same compound, the residual activity in data set [2] is 89%; in [10], 74%; in data set [11], 43%; in [7], 79%; in data set [8] it was 61%; in data set [12], 92%. For the same compound, in data set [3], the cell viability at 1 µM was found to be 102%. The viability at 10 µM in [4] is 94%. Further, the viability at 48 h, 1 µM in data set [5] was 89%. In [6], the viability at 100 µM was 76%. Further, in [9], the viability at 48 h, 10 µM was 44%.
`CCCCNCC(=O)Nc1ccc2c(c1)C(=O)c1cc(NC(=O)CNCCCC)ccc1C2=O`: the viability at 48 h, 100 µM in data set [1] amounted to 43%. The residual activity in data set [2] was 77%; in [10], 27%; in data set [11] it was 80%; in data set [7] it was 26%; in data set [8], 20%; in [12], 24%. The cell viability at 1 µM in data set [3] amounted to 91%. Also, the viability at 10 µM in [4] stood at 17%. Also, the viability at 48 h, 1 µM in [5] stood at 103%. Also, in data set [6], the viability at 100 µM was 15%. For the same compound, in data set [9], the viability at 48 h, 10 µM came out at 41%.
Turning to `CC(C)CNCC(=O)Nc1ccc2c(c1)C(=O)c1cc(NC(=O)CNCC(C)C)ccc1C2=O`, the viability at 48 h, 100 µM in data set [1] was 39%. Also, the residual activity in [2] is 73%; in [10], 83%; in data set [11], 40%; in [7] it was 38%; in data set [8], 26%; in [12], 44%. The cell viability at 1 µM in data set [3] was 108%. For the same compound, in data set [4], the viability at 10 µM amounted to 39%. Besides, the viability at 48 h, 1 µM in data set [5] is 107%. The viability at 100 µM in data set [6] came out at 11%. Also, in data set [9], the viability at 48 h, 10 µM worked out at 37%.
As to `CN1CCN(CC(=O)Nc2ccc3c(c2)C(=O)c2cc(NC(=O)CN4CCN(C)CC4)ccc2C3=O)CC1`, the viability at 48 h, 100 µM in data set [1] was determined as 47%. For the same compound, the residual activity in [2] was determined as 76%; in data set [10] it was 61%; in data set [11], 97%; in data set [7], 50%; in data set [8], 23%; in data set [12] it was 68%. The cell viability at 1 µM in [3] was 90%. Besides, the viability at 10 µM in [4] was 71%. The viability at 48 h, 1 µM in data set [5] was determined as 86%. Besides, in data set [6], the viability at 100 µM amounted to 37%. For the same compound, the viability at 48 h, 10 µM in data set [9] was found to be 69%.
In the case of `CC(C)NCC(=O)Nc1ccc2c(c1)C(=O)c1cc(NC(=O)CNC(C)C)ccc1C2=O`, in data set [1], the viability at 48 h, 100 µM came out at 39%. The residual activity came to 73% in data set [2]; 79% in [10]; 45% in [11]; 28% in data set [7]; 21% in data set [8]; 55% in [12]. For the same compound, the cell viability at 1 µM in data set [3] is 78%. In [4], the viability at 10 µM came out at 26%. Moreover, in data set [5], the viability at 48 h, 1 µM was 89%. For the same compound, the viability at 100 µM in data set [6] was found to be 6%. Moreover, the viability at 48 h, 10 µM in data set [9] was determined as 41%.
As to `O=C(CCl)Nc1ccc2c(c1)C(=O)c1cc(NC(=O)CCl)ccc1C2=O`, the viability at 48 h, 100 µM in data set [1] was 88%. Besides, the residual activity in data set [2] is 72%; in data set [11] it was 135%; in [7], 40%; in data set [8], 36%; in data set [12], 69%. Also, the cell viability at 1 µM in data set [3] worked out at 58%. In [4], the viability at 10 µM was found to be 5%. In data set [5], the viability at 48 h, 1 µM turned out to be 105%. Besides, the viability at 100 µM in [6] is 1%. For the same compound, the viability at 48 h, 10 µM in data set [9] came out at 89%.
On to `CCCC(=O)Nc1ccc2c(c1)C(=O)c1cc(NC(=O)CCC)ccc1C2=O`, for which the viability at 48 h, 100 µM in data set [1] was 50%. Besides, the figures for the residual activity in [2], in [7] and in data set [8] were 90%, 83% and 83%, respectively. In addition, the cell viability at 1 µM in [3] turned out to be 93%. In addition, the viability at 10 µM in [4] worked out at 59%. Further, the viability at 48 h, 1 µM in [5] is 84%. The viability at 100 µM in data set [6] stood at 40%. Also, the viability at 48 h, 10 µM in data set [9] turned out to be 51%.
Consider `O=C(CN1CCCC1)Nc1ccc2c(c1)C(=O)c1cc(NC(=O)CN3CCCC3)ccc1C2=O`, for which the viability at 48 h, 100 µM in [1] was 39%. The residual activity in [2] came to 88%; in [7] it was 48%; in data set [8], 30%. In addition, in [3], the cell viability at 1 µM turned out to be 99%. In data set [4], the viability at 10 µM came to 52%. Besides, the viability at 48 h, 1 µM in [5] turned out to be 99%. For the same compound, the viability at 100 µM in [6] amounted to 23%. Moreover, in [9], the viability at 48 h, 10 µM was 60%.
Take `O=C1c2ccc([N+](=O)[O-])cc2C(=O)c2cc([N+](=O)[O-])ccc21`: the viability at 48 h, 100 µM in data set [1] was 86%. Moreover, the residual activity amounted to 87% in data set [2]; 55% in data set [10]; 65% in data set [11]; 85% in data set [7]; 62% in data set [8]; 60% in data set [12]. Besides, the cell viability at 1 µM in data set [3] was determined as 97%. Further, the viability at 10 µM in [4] turned out to be 95%. In data set [5], the viability at 48 h, 1 µM was found to be 91%. Also, the viability at 100 µM in [6] came out at 69%. In addition, the viability at 48 h, 10 µM in data set [9] amounted to 91%.
On to `CCCNCC(=O)Nc1ccc2c(c1)C(=O)c1cc(NC(=O)CNCCC)ccc1C2=O`, for which the viability at 48 h, 100 µM in data set [1] stood at 42%. Besides, the residual activity in [2] was 73%; in data set [7] it was 44%; in [8] it was 24%. Also, in [3], the cell viability at 1 µM was 89%. Also, the viability at 10 µM in data set [4] amounted to 54%. Further, the viability at 48 h, 1 µM in data set [5] came out at 96%. The viability at 100 µM in data set [6] turned out to be 14%. Further, in data set [9], the viability at 48 h, 10 µM is 44%.
As to `O=C(CCCl)Nc1ccc2c(c1)C(=O)c1cc(NC(=O)CCCl)ccc1C2=O`, in data set [1], the viability at 48 h, 100 µM came to 39%. Moreover, the residual activity stood at 94% in data set [2], 94% in data set [7] and 87% in data set [8]. In data set [3], the cell viability at 1 µM was found to be 77%. For the same compound, the viability at 10 µM in data set [4] came out at 44%. The viability at 48 h, 1 µM in data set [5] was determined as 77%. In addition, in [6], the viability at 100 µM stood at 29%. For the same compound, the viability at 48 h, 10 µM in data set [9] was 65%.
`O=C(Nc1ccc2c(c1)C(=O)c1cc(NC(=O)c3ccccc3)ccc1C2=O)c1ccccc1`: the viability at 48 h, 100 µM in [1] was 97%. Moreover, the residual activity in [2] was 104%; in data set [11], 36%; in data set [7], 92%; in data set [8], 85%; in data set [12], 72%. In addition, in [3], the cell viability at 1 µM came out at 71%. Further, the viability at 10 µM in [4] is 47%. In data set [5], the viability at 48 h, 1 µM worked out at 92%. The viability at 100 µM in data set [6] was 41%. Further, in [9], the viability at 48 h, 10 µM was 85%.
Consider `CN1CCN(CCC(=O)Nc2ccc3c(c2)C(=O)c2cc(NC(=O)CCN4CCN(C)CC4)ccc2C3=O)CC1`, for which, in [1], the viability at 48 h, 100 µM came out at 61%. The residual activity is 75% in [2], 52% in data set [7], 21% in data set [8] and 138% in data set [12]. Further, the cell viability at 1 µM in [3] was found to be 95%. For the same compound, the viability at 10 µM in data set [4] came out at 80%. Further, the viability at 48 h, 1 µM in data set [5] was found to be 95%. In addition, the viability at 100 µM in data set [6] came out at 39%. In addition, the viability at 48 h, 10 µM in data set [9] is 80%.
Turning to `Nc1ccc2c(c1)C(=O)c1cc(N)ccc1C2=O`, the viability at 48 h, 100 µM in [1] was found to be 80%. In addition, the residual activity in data set [2] was determined as 87%; in data set [7] it was 75%; in data set [8] it was 63%. Moreover, the cell viability at 1 µM in data set [3] was determined as 90%. In addition, in [4], the viability at 10 µM came out at 80%. In addition, the viability at 48 h, 1 µM in data set [5] turned out to be 95%. The viability at 100 µM in [6] was found to be 65%. Further, the viability at 48 h, 10 µM in data set [9] came to 83%.

Values taken from ChEMBL document CHEMBL1155063 (Bioorg Med Chem, 2008).
